# Hsp70 activator: Hsp70 transcriptional activators, primary screen, cell-based, HeLa, Hsp70 promoter luciferase, luminescence, 10 µM; HeLa Hsp70 promoter luciferase reporter; scaled: vehicle 0, proteasome-inhibitor control 100%; activation, % at 10 µM; 200,000 tested, 0.04% active;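 active = activation above the mean across all tested compounds plus 3 SD, cutoff set per campaign, cut at about 5.5% in these data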;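 also: 100% = MG132 at 30 µM as the positive control and 0% = DMSO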
# Dynein cargo inh: inhibitors of GR-EGFP nuclear translocation, primary screen, dynein cargo transport inhibitor project, imaging, high-content, 3617.4 mouse cells; test concentration mostly 20 µM; stimulated with dexamethasone, 1 µM; stronger effect = lower value; z-score, hits read low; 220,000 tested, 0.47% active; AID 1381, 2008;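 active = plate z-score of nuclear minus cytoplasmic receptor signal below a set negative limit, without overly bright fluorescence or cell loss, cut at about -3.5 in these data, passing the limit was not always enough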;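 also: z-score of nuclear minus cytoplasmic ring GR-EGFP intensity difference per well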
#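 medium = tetracycline-free induction medium containing charcoal-stripped FBS | probe or stimulus = dexamethasone, 1.0 µM final | timing = 48 h induction, then 1 h compound, then 30 min agonist, 37 °C | detection = automated 10x imaging of fixed Hoechst-stained cells | read-out basis = nuclear versus cytoplasmic GR-EGFP signal, averaged per well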
# PGE2 EP2 inh: human EP2 receptor antagonists, primary screen, TR-FRET cAMP, C6 glioma cells. C6 glioma cells expressing human EP2; cells stimulated with saturating PGE2. inhibition, % at 25 µM. 260,000 tested, 0.52% active. AID 1422, 2008;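 active = percent inhibition above 40 after rounding to a whole number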;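 also: rat C6 glioma host cells with rolipram phosphodiesterase inhibitor present; the protocol text gives 20 µM as final concentration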
# Target sequence (P43116 whole entry, looked up): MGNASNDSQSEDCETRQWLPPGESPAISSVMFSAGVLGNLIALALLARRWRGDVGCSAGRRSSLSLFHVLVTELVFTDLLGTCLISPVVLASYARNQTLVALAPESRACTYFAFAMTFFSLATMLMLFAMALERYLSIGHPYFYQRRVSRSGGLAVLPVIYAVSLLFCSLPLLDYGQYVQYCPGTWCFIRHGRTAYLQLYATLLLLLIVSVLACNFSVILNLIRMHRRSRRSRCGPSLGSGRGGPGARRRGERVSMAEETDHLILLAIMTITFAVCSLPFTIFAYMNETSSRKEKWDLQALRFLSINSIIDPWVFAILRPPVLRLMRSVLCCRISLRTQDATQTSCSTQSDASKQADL
# EP2 mod: EP2 receptor modulators, cAMP readout, primary screen, cell-based, HTRF cAMP, PGE2 stimulation | EP2-expressing cells, cAMP HTRF FRET, PGE2 co-stimulation | 260,000 tested, 0.83% active | induction, % at 25 µM | Prostaglandin E2 receptor EP2 subtype (Homo sapiens), P43116;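 active = compounds whose cAMP rise, as percent of the full-agonist control response, exceeds 60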;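 also: rat C6 glioma line stably carrying human EP2 under a CMV promoter; the protocol text gives 20 µM as final concentration; 100% = response of wells given 1 µM PGE2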
# Active calls of the source: *; . = no result shown; ! = not active in a repeat. Most compounds without a hit are left out; they make up all but 1.7% or so of the library.
SMILES,Hsp70 activator,Dynein cargo inh,PGE2 EP2 inh,EP2 mod
CC1C/C=C/C=C/C=C/C=C/C(O[C@@H]2O[C@H](C)[C@@H](O)[C@H](N)[C@@H]2O)CC2OC(O)(CC(O)CC3OC3/C=C/C(=O)O1)CC(O)C2C(=O)O (some centres not stated),-0.3,-0.171,.,28.8
CC(C)c1nc2c([nH]1)c(=O)n(C)c(=O)n2C,.,-0.193,13.0,0.6
CCC(CN1CCC(C)CC1)NC(=O)Cc1ccc2c(c1)OCCO2 (configuration not stated),.,.,8.0,9.2
COC(=O)c1scc(C)c1N/N=C(\C)c1ccc(F)cc1,-0.2,-0.693,3.7,60.6*
CC(C)n1c(C(=O)OC(C(=O)NCc2ccccc2)c2cccnc2)cc2sccc21 (configuration not stated),.,.,8.2,56.7
CCOC(=O)c1sc(N2C(=O)C(=O)/C(=C(\O)c3ccc(OC)cc3C)C2c2cccnc2)nc1C (configuration not stated),.,.,54.5*,3.5
CSc1nc(-c2ccccc2)c2cc(Cl)ccc2n1,-0.2,0.198,6.7,62.0*
COc1ccc2cc(C#N)c(SCC(=O)N3CC(=O)Nc4ccccc43)nc2c1,.,-0.0135,30.9,73.0*!
CC1(C)CC[C@]2(CO)[C@@H](O)C[C@]3(C)C(=CCC4[C@@]5(C)CC[C@H](O)C(C)(C)C5CC[C@]43C)[C@@H]2C1 (some centres not stated),.,.,52.6*,.
O=C(Nc1nc2cc3c(cc2s1)OCCO3)C1=COCCO1,.,0.0679,15.1,-18.4
CC(=O)NC(c1cccc([N+](=O)[O-])c1)c1c(OC(C)=O)ccc2ccccc12 (configuration not stated),-0.3,1.39,11.3,11.9
O=C(Nc1nc2c(Br)cc(Br)cc2c(=O)s1)c1ccco1,.,0.894,12.8,65.2*
CC(C)(C)NC(=O)COC(=O)CCC(=O)c1ccc(F)cc1,0.1,-0.367,89.4*,-7.8
CCOC(=O)C(C)On1c(-c2ccccc2)nc2ccc([N+](=O)[O-])cc21 (configuration not stated),0.1,-0.555,14.4,62.1*
Cc1cc(C)c(NC(=O)CSc2nc(COc3ccccc3)nc3ccccc23)c(C)c1,0.1,-0.129,39.0,40.4
Cc1cc2cc(CN(C3CCCCC3)C(c3nnnn3Cc3ccccc3)C(C)C)c(=O)[nH]c2cc1C (configuration not stated),.,.,10.1,-6.8
CCCn1c(SCC(=O)NCCc2ccccc2)nnc1-c1ccoc1C,.,.,16.6,7.0
COc1cccc(N(C(=O)Cc2cccs2)C(C(=O)NC2CCCC2)c2ccccc2)c1 (configuration not stated),.,.,10.9,19.1
Cc1ccc(NC(=O)c2cccs2)cc1NC(=O)c1ccc(C(C)(C)C)cc1,.,.,17.5,18.0
Cc1ccc2cc(CN(Cc3ccco3)C(=O)NC3CCCCC3)c(=O)[nH]c2c1C,-0.4,0.389,5.5,60.6*
COc1ccc(NC(=O)Cn2cnc3sc(C)c(-c4ccc(F)cc4)c3c2=O)cc1,.,.,6.3,25.0
CC(=O)CSc1nc(C2CC2)cc(C(F)(F)F)c1C#N,.,.,18.6,86.4*
COc1ccccc1Nc1nc2ccc(C)cc2cc1C#N,-0.1,-0.439,.,61.4*
O=c1c2c(n3cnnc3n1-c1ccccc1)-c1ccccc1CC21CCCC1,0.3,-0.0117,6.5,20.1
Cc1cc(C(=O)CSc2nncs2)c(C)n1Cc1ccco1,-0.3,-0.0581,3.7,-11.6
SMILES,Hsp70 activator,Dynein cargo inh,PGE2 EP2 inh,EP2 mod
O=C(Nc1ccccc1N1CCCC1)c1ccco1,0.0,2.66,14.7,30.1
Cc1cc(C)n(C(=O)COc2ccc(Cl)cc2Cl)n1,-0.4,-0.54,3.3,35.9
CC(=O)Oc1ccc(N2C(=O)C3C(C2=O)C2(C)C=CC3(C)O2)cc1 (configuration not stated),.,.,135.8*,.
CCOc1ccc(NC(=O)CSc2nc(C)cc(C)c2C#N)cc1,.,.,6.7,-20.6
O=C(C1CCC(=O)N1Cc1ccccc1Cl)N1CCN(c2cccc(Cl)c2)CC1 (configuration not stated),-0.3,0.108,69.1*,.
CC1(C)Cc2ccccc2C(C(=O)Nc2ccccc2Cl)N1 (configuration not stated),.,.,10.0,62.8*
NC(=O)CSc1nc2ccccc2n1Cc1ccccc1F,-0.1,0.507,16.2,6.8
Cc1ccc2nc(/C(C#N)=C\c3ccc([N+](=O)[O-])o3)[nH]c2c1,-0.4,14.4,64.4*,-39.6
O=c1c2c3c(sc2[nH]c(=S)n1Cc1ccco1)CCC3,.,-1.95,40.1*,43.8
CC1(C)Cc2c(sc3c2c(=N)n(Cc2ccco2)c(=O)n3Cc2ccc(Cl)cc2)CO1,-0.3,1.38,12.5,60.9*
Cc1ccccc1NC(=O)CSc1nnc2n(CC(=O)NC3CCCCC3)c3ccccc3n12,.,.,9.8,-36.2
COc1ccc(NC(=S)NCCc2ccc(Cl)cc2)c(OC)c1,-0.4,0.853,57.5*,-40.3
CC(=O)[C@@]1(N=Nc2ccc(S(N)(=O)=O)cc2)CCOC1=O,.,.,115.8*,-31.5
CCOC(=O)c1c(NC(=O)CN2CCOCC2)sc2c1CCCC2,-0.4,-0.822,3.4,62.2*
Nc1ccc(C(=O)Nc2ccc3nc(NC(=O)C4CCCCC4)sc3c2)cc1,.,.,20.9,-78.7
Cn1c(=O)c2[nH]c([C@@H]3CC(=O)C[C@H](c4nc5c([nH]4)c(=O)n(C)c(=O)n5C)N3)nc2n(C)c1=O,.,.,45.8*,17.6
COc1cccc(C2=NN(C(=O)c3ccccc3)C(O)(C(F)(F)F)C2)c1 (configuration not stated),-0.2,0.416,.,64.5*
CC1Cc2nc(SCC(=O)NC3CCCCC3)n(C)c(=O)c2S1 (configuration not stated),-0.2,-0.138,98.1*,11.5
CN1[C@@H]2CC[C@H]1CC(OC(c1ccccc1)c1ccccc1)C2 (some centres not stated),.,.,57.5*,-15.3
S=c1nc[nH]c2c1[nH]c1ccc(Cl)cc12,.,-1.11,9.9,61.4*
Nc1c(C(=O)c2ccccc2)oc2ccccc12,0.8,0.0128,11.6,10.0
COC(=O)CSc1nc(C2CC2)cc(C(F)(F)F)c1C#N,-0.2,-0.531,8.2,41.5
Cc1cc(C)c2c(c1)-c1cc(C)nn1C(c1ccc3c(c1)OCO3)N2 (configuration not stated),-0.1,-0.656,6.3,64.4*
CCN(Cc1ccncc1)Cc1c(O)ccc2ccccc12,-0.1,-0.196,7.9,-46.4
COc1ccc(C)cc1S(=O)(=O)NC(CN1CCOCC1)c1ccccc1 (configuration not stated),.,.,7.4,-11.7
SMILES,Hsp70 activator,Dynein cargo inh,PGE2 EP2 inh,EP2 mod
C=CCSc1nc2ccccc2c(=O)n1C1CCOC(C)(C)C1 (configuration not stated),.,0.101,5.3,75.8*
COc1ccc(-c2cc(C(F)(F)F)nc(SCCC(=O)Nc3ccc4c(c3)OCO4)n2)cc1,.,.,10.1,5.2
CCC(=O)N1CCN(c2ccc(NC(=O)c3cc4ccccc4o3)cc2Cl)CC1,-0.2,-0.233,.,-40.5
CC(C)NC(=O)C1CCN(c2nc3ccccc3n2C)CC1,.,.,.,-50.8
CCOC(=O)CSc1nnc(-c2cc3ccccc3cc2O)n1C,.,.,9.1,-20.4
CC(C)(C)C1CCC2(CC1)CCN(CCCN1CCOCC1)CC2,.,.,44.0*,7.3
C/C(=N\NC1=NCCN1)c1cn(C2=NCCN2)nc1C,.,.,48.6*,8.2

# High-throughput results deposited in PubChem BioAssay by several laboratories.
